Results reported in ChEMBL document CHEMBL1125490, “3'-Spiro nucleosides, a new class of specific human immunodeficiency virus type 1 inhibitors: synthesis and antiviral activity of [2'-5'-bis-O-(tert-butyldimethylsilyl)-beta-D-xylo- and -ribofuranose]-3'-spiro-5"-[4"-amino-1",2"-oxathiole 2",2"-dioxide] (TSAO) pyrimidine nucleosides” (J Med Chem, 1992).
Converted amounts (≈) assume the structure as drawn.

Legend:
[1] = tested on: Human immunodeficiency virus 1; test: Concentration required to inhibit HIV-1 induced cytopathicity in human MT-4 lymphocyte cells.; type: functional, organism-based
Summary of the method: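 MT-4 cells at 5 × 10⁵/mL were infected with HIV-1 at 100 CCID₅₀ per mL of cell suspension, then mixed 1:1 with serial dilutions of compound. After 5 days, viable cells were counted by trypan blue staining. EC₅₀ was the concentration giving 50% protection against virus-induced loss of viable cells. Values are means of at least three to five independent experiments.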

MT4 [2] = test: Ratio of effective concentration to that of cytotoxic concentration against HIV-1 induced cytopathogenicity in MT-4 cells; type: functional
MT4 [3] = test: Concentration required to reduce human MT-4 cell viability by 50%.; type: functional
Summary of the method: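 Mock-infected MT-4 cells were cultured 5 days with serial dilutions of compound, and viable cells were counted by trypan blue staining. CC₅₀ was the concentration reducing viable cell number by 50%. Values are means of at least three to five independent experiments.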

[4] = Human immunodeficiency virus 1, Lymphocyte, read-out: EC50
[5] = Homo sapiens, MT4, read-out: CC50

Structure (SMILES) | EC50 [1, 4] [µg/mL] | Selectivity index (MT4 [2]) | CC50 (MT4 [3]; [5]) [µg/mL] | EC50 ([1]; lymphocyte) [µg/mL] | CC50 (MT4 [3]) [µg/mL]
CC(C)(C)[Si](C)(C)O[C@H]1[C@H](n2ccc(=O)[nH]c2=O)O[C@H](CO)[C@]12OS(=O)(=O)C=C2N | > 100 | <2 | 221 (≈ 479 µM) | – | –
CC(=O)Nc1ccn([C@@H]2O[C@H](CO[Si](C)(C)C(C)(C)C)[C@]3(OS(=O)(=O)C=C3N)[C@H]2O[Si](C)(C)C(C)(C)C)c(=O)n1 | > 4 | <1.8 | 7.1 (≈ 11.5 µM) | – | –
CC(C)(C)[Si](C)(C)OC[C@H]1O[C@@H](n2ccc(=O)[nH]c2=O)[C@H](O[Si](C)(C)C(C)(C)C)C12OS(=O)(=O)C=C2N (stereo in doubt; 12b) | – | 73 | – | 0.114 (≈ 0.198 µM) | 8.3 (≈ 14.4 µM)
Cc1cn([C@@H]2O[C@H](CO)[C@@]3(OS(=O)(=O)C=C3N)[C@H]2O[Si](C)(C)C(C)(C)C)c(=O)[nH]c1=O | > 40 | <2.6 | 106 (≈ 223 µM) | – | –
Cc1c(Sc2ccccc2)n(COCCO)c(=O)[nH]c1=O [HEPT] | 5.5 (≈ 17.8 µM) | >36 | > 200 | – | –
Cc1cn([C@@H]2O[C@H](CO[Si](C)(C)C(C)(C)C)[C@@]3(OS(=O)(=O)C=C3N)[C@H]2O)c(=O)[nH]c1=O | > 20 | <2.2 | 45 (≈ 94.6 µM) | – | –
Cc1cn([C@@H]2O[C@H](CO[Si](C)(C)C(C)(C)C)[C@@]3(OS(=O)(=O)C=C3N)[C@H]2O[Si](C)(C)C(C)(C)C)c(=O)[nH]c1=O | 0.034 (≈ 0.0576 µM) | – | 7.7 (≈ 13.1 µM) | – | –
Cc1ccnc2c1NC(=O)c1cccnc1N2C1CC1 [NEVIRAPINE] | 0.038 (≈ 0.143 µM) | >526 | > 20 | – | –
NC1=CS(=O)(=O)O[C@]12[C@@H](CO)O[C@@H](n1ccc(=O)[nH]c1=O)[C@@H]2O | > 80 | <4 | 320 (≈ 921 µM) | – | –
Cc1cn([C@@H]2O[C@H](CO[Si](C)(C)C(C)(C)C)[C@@](C#N)(OS(C)(=O)=O)[C@H]2O[Si](C)(C)C(C)(C)C)c(=O)[nH]c1=O | > 1.6 | <2.7 | 4.3 (≈ 7.29 µM) | – | –
Cc1cn([C@@H]2O[C@H](CO)[C@]3(OS(=O)(=O)C=C3N)[C@H]2O)c(=O)[nH]c1=O | > 500 | <1 | > 500 | – | –
CC(=O)Nc1ccn([C@@H]2O[C@H](CO[Si](C)(C)C(C)(C)C)[C@@]3(OS(=O)(=O)C=C3N)[C@H]2O[Si](C)(C)C(C)(C)C)c(=O)n1 | 0.097 (≈ 0.157 µM) | 77 | 7.5 (≈ 12.2 µM) | – | –
CC(C)(C)[Si](C)(C)OC[C@H]1O[C@@H](n2ccc(=O)[nH]c2=O)[C@H](O[Si](C)(C)C(C)(C)C)C12OS(=O)(=O)C=C2N (stereo in doubt; 11b) | – | <2 | – | > 1.6 | 3.1 (≈ 5.38 µM)
CC(C)=CCN1Cc2cccc3[nH]c(=S)n(c23)C[C@@H]1C | 0.021 (≈ 0.0731 µM) | >952 | > 20 | – | –
Cc1cn([C@@H]2O[C@H](CO)[C@@]3(OS(=O)(=O)C=C3N)[C@H]2O)c(=O)[nH]c1=O | > 100 | – | > 100 | – | –
Cc1cn([C@@H]2O[C@H](CO[Si](C)(C)C(C)(C)C)[C@]3(OS(=O)(=O)C=C3N)[C@H]2O[Si](C)(C)C(C)(C)C)c(=O)[nH]c1=O | > 4 | <4.5 | 18 (≈ 30.5 µM) | – | –
Cc1cn([C@H]2C[C@]3(OS(=O)(=O)C=C3N)[C@@H](CO[Si](C)(C)C(C)(C)C)O2)c(=O)[nH]c1=O | > 0.8 | <1.9 | 1.5 (≈ 3.26 µM) | – | –
